According to ChEMBL document CHEMBL1157314, “Antibacterial, partially acetylated oligorhamnosides from Cleistopholis patens” (2006):
≈ marks a conversion by molar mass, not a printed value.

Legend:
Type in all cases: functional
Staphylococcus aureus [1] = assay: Antibacterial activity against linezolid-resistant Staphylococcus aureus 106-12591A isolate after 24 hrs by broth microdilution method
Method in brief: (§1)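 Broth microdilution following NCCLS M7-A6 (2003), with inoculum at the recommended densities. Isolates were placed into panel wells with an autoinoculator and grown in cation-adjusted Mueller-Hinton broth at 35°C in ambient air for overnight to 24 h. Panels were read by eye, and the MIC was taken as no visible growth.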

Staphylococcus aureus [2] = assay: Antibacterial activity against methicillin-resistant Staphylococcus aureus ATCC 33591 after 24 hrs by broth microdilution method; conditions: ATCC 33591, 24 h; method in brief: as §1
Staphylococcus aureus [3] = assay: Antibacterial activity against methicillin-resistant Staphylococcus aureus 78-13607A after 24 hrs by broth microdilution method; method in brief: as §1
Staphylococcus aureus [4] = assay: Antibacterial activity against oxacillin-susceptible Staphylococcus aureus ATCC 29213 after 24 hrs by broth microdilution method; conditions: ATCC 29213, 24 h; method in brief: as §1
Staphylococcus aureus [5] = assay: Antibacterial activity against oxacillin-resistant Staphylococcus aureus ATCC 33591 after 24 hrs by broth microdilution method; conditions: ATCC 33591, 24 h; method in brief: as §1
[6] = system: Staphylococcus epidermidis; assay: Antibacterial activity against oxacillin-susceptible Staphylococcus epidermidis isolate 12-1788A isolate after 24 hrs by broth microdilution method
[7] = system: Staphylococcus haemolyticus; assay: Antibacterial activity against oxacillin-resistant Staphylococcus haemolyticus 107-1240C isolate after 24 hrs by broth microdilution method; method in brief: as §1
Enterococcus faecalis [8] = assay: Antibacterial activity against ampicillin and vancomycin-susceptible Enterococcus faecalis ATCC 29212 after 24 hrs by broth microdilution method; conditions: ATCC 29212, 24 h; method in brief: as §1
Enterococcus faecium [9] = assay: Antibacterial activity against ampicillin and vancomycin-resistant Enterococcus faecium 24-45A isolate after 24 hrs by broth microdilution method; method in brief: as §1
Streptococcus pneumoniae [10] = assay: Antibacterial activity against penicillin-intermediate resistant Streptococcus pneumoniae ATCC 49619 after 24 hrs by broth microdilution method; conditions: ATCC 49619, 24 h; method in brief: as §1
Streptococcus pneumoniae [11] = assay: Antibacterial activity against penicillin-resistant Streptococcus pneumoniae 33-50B isolate after 24 hrs by broth microdilution method; method in brief: as §1
Corynebacterium jeikeium = assay: Antibacterial activity against Corynebacterium jeikeium 15-196A isolate after 24 hrs by broth microdilution method
Method in brief: (§2)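 Broth microdilution following NCCLS M7-A6 (2003) inocula; isolates transferred aseptically into panel wells with an autoinoculator; cation-adjusted Mueller-Hinton broth; incubated overnight to 24 h at 35°C in ambient air; panels read by eye, MIC taken as lowest concentration with no visible growth.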

Bacillus cereus = assay: Antibacterial activity against Bacillus cereus 24-59A isolate after 24 hrs by broth microdilution method
Streptococcus pyogenes = assay: Antibacterial activity against erythromycin-resistant Streptococcus pyogenes 91-8747 isolate after 24 hrs by broth microdilution method; method in brief: as §1
Streptococcus mitis = assay: Antibacterial activity against penicillin-resistant Streptococcus mitis 61-2900C isolate after 24 hrs by broth microdilution method; method in brief: as §1
Pseudomonas aeruginosa = assay: Antibacterial activity against sPseudomonas aeruginosa ATCC 27853 after 24 hrs by broth microdilution method; conditions: ATCC 27853, 24 h; method in brief: as §2
Escherichia coli = assay: Antibacterial activity against sEscherichia coli ATCC 25922 after 24 hrs by broth microdilution method; conditions: ATCC 25922, 24 h; method in brief: as §2
Staphylococcus aureus [12] = assay: Antibacterial activity against mupirocin-resistant Staphylococcus aureus 4-90A isolate after 24 hrs by broth microdilution method; method in brief: as §1
Staphylococcus aureus [13] = assay: Antibacterial activity against quinupristin/dalfopristin-resistant Staphylococcus aureus 300-12053A isolate after 24 hrs by broth microdilution method; method in brief: as §1
Staphylococcus [14] = assay: Antibacterial activity against mupirocin-resistant coagulase negative Staphylococcus 63-18A isolate after 24 hrs by broth microdilution method; method in brief: as §1
Staphylococcus [15] = assay: Antibacterial activity against quinupristin/dalfopristin-resistant coagulase negative Staphylococcus 90-10840A isolate after 24 hrs by broth microdilution method; method in brief: as §1
Staphylococcus [16] = assay: Antibacterial activity against coagulase negative linezolid-resistant Staphylococcus 82-1645A isolate after 24 hrs by broth microdilution method; method in brief: as §1
Enterococcus faecalis [17] = assay: Antibacterial activity against vancomycin-resistant Enterococcus faecalis 48-22D isolate with vanA phenotype after 24 hrs by broth microdilution method; method in brief: as §1
Enterococcus faecalis [18] = assay: Antibacterial activity against vancomycin-resistant Enterococcus faecalis 82-876D with vanB phenotype isolate after 24 hrs by broth microdilution method; method in brief: as §1
Enterococcus faecalis [19] = assay: Antibacterial activity against linezolid-resistant Enterococcus faecalis 15-5341 isolate after 24 hrs by broth microdilution method; method in brief: as §1
Enterococcus faecalis [20] = assay: Antibacterial activity against gentamycin and streptomycin-resistant Enterococcus faecalis 39-11D isolate after 24 hrs by broth microdilution method; method in brief: as §1
Enterococcus faecium [21] = assay: Antibacterial activity against vancomycin-resistant Enterococcus faecium 103-1232D isolate with vanB phenotype after 24 hrs by broth microdilution method; method in brief: as §1
Enterococcus faecium [22] = assay: Antibacterial activity against vancomycin-resistant Enterococcus faecium 15-206A isolate with vanA phenotype after 24 hrs by broth microdilution method; method in brief: as §1
Enterococcus faecium [23] = assay: Antibacterial activity against linezolid-resistant Enterococcus faecium 11-4103A isolate after 24 hrs by broth microdilution method; method in brief: as §1
Enterococcus faecium [24] = assay: Antibacterial activity against quinupristin/dalfopristin-resistant Enterococcus faecium 65-1208A isolate after 24 hrs by broth microdilution method; method in brief: as §1
Bacillus sp. [25] = assay: Antibacterial activity against tetracycline-resistant Bacillus sp. 107-1461D isolate after 24 hrs by broth microdilution method; conditions: Bacillus sp. (in: firmicutes); method in brief: as §1
Bacillus sp. [26] = assay: Antibacterial activity against trimethoprim/sulfamethaxazole-resistant Bacillus sp. 67-1057A isolate after 24 hrs by broth microdilution method; conditions: Bacillus sp. (in: firmicutes); method in brief: as §1
Bacillus sp. [27] = assay: Antibacterial activity against erythromycin-resistant Bacillus sp. 32-2406A isolate after 24 hrs by broth microdilution method; conditions: Bacillus sp. (in: firmicutes); method in brief: as §1
Streptococcus pneumoniae [28] = assay: Antibacterial activity against multidrug resistant Streptococcus pneumoniae 68-2307B isolate after 24 hrs by broth microdilution method; method in brief: as §1
Streptococcus pneumoniae [29] = assay: Antibacterial activity against erythromycin and clindamycin-resistant Streptococcus pneumoniae 4-38B isolate after 24 hrs by broth microdilution method; method in brief: as §1
Streptococcus pneumoniae [30] = assay: Antibacterial activity against erythromycin-resistant and clindamycin-susceptible Streptococcus pneumoniae 35-405B isolate after 24 hrs by broth microdilution method; method in brief: as §1
Corynebacterium sp. [31] = assay: Antibacterial activity against doxycyclin-resistant Corynebacterium sp. 105-1513C isolate after 24 hrs by broth microdilution method; method in brief: as §1
Corynebacterium sp. [32] = assay: Antibacterial activity against streptomycin-resistant Corynebacterium sp. 61-5454A isolate after 24 hrs by broth microdilution method; method in brief: as §1
Corynebacterium sp. [33] = assay: Antibacterial activity against rifampin-resistant Corynebacterium sp. 58-9161A isolate after 24 hrs by broth microdilution method; method in brief: as §1
Streptococcus [34] = assay: Antibacterial activity against erythromycin and clindamycin-resistant beta-haemolytic sStreptococcus 91-526D isolate after 24 hrs by broth microdilution method; method in brief: as §1
Streptococcus [35] = assay: Antibacterial activity against erythromycin-resistant and clindamycin-susceptible beta-haemolytic sStreptococcus 109-820D isolate after 24 hrs by broth microdilution method; method in brief: as §1
Streptococcus [36] = assay: Antibacterial activity against levofloxacin-resistant beta-haemolytic sStreptococcus 19-756A isolate after 24 hrs by broth microdilution method; method in brief: as §1
Streptococcus [37] = assay: Antibacterial activity against mupirocin-resistant viridans group sStreptococcus 32-2395A isolate after 24 hrs by broth microdilution method; method in brief: as §1
Streptococcus [38] = assay: Antibacterial activity against levafloxacin-resistant viridans group Streptococcus 107-6380A isolate after 24 hrs by broth microdilution method; method in brief: as §1
Streptococcus [39] = assay: Antibacterial activity against linezolid-resistant viridans group Streptococcus 27-2832A isolate after 24 hrs by broth microdilution method; method in brief: as §1
Streptococcus [40] = assay: Antibacterial activity against multidrug-resistant viridans group Streptococcus 58-1602D isolate after 24 hrs by broth microdilution method; method in brief: as §1

Compound: CCCCCCCCCCCCO[C@@H]1O[C@@H](C)[C@H](O[C@@H]2O[C@@H](C)[C@H](OC(C)=O)[C@@H](O[C@@H]3O[C@@H](C)[C@H](OC(C)=O)[C@@H](O[C@@H]4O[C@@H](C)[C@H](OC(C)=O)[C@@H](O)[C@H]4O)[C@H]3OC(C)=O)[C@H]2O)[C@@H](O)[C@H]1O
- MIC (Staphylococcus aureus [1]): 2 mg/L (≈ 2.13 µM)
- MIC (Staphylococcus aureus [2]): 0.5 mg/L (≈ 0.532 µM)
- MIC (Staphylococcus aureus [3]): 1 mg/L (≈ 1.06 µM)
- MIC (Staphylococcus aureus [4]): 4 mg/L (≈ 4.26 µM)
- MIC (Staphylococcus aureus [5]): 2 mg/L (≈ 2.13 µM)
- MIC [6]: > 32 mg/L
- MIC [7]: 32 mg/L (≈ 34.1 µM)
- MIC (Enterococcus faecalis [8]): 2 mg/L (≈ 2.13 µM)
- MIC (Enterococcus faecium [9]): 2 mg/L (≈ 2.13 µM)
- MIC (Streptococcus pneumoniae [10]): 4 mg/L (≈ 4.26 µM)
- MIC (Streptococcus pneumoniae [11]): 4 mg/L (≈ 4.26 µM)
- MIC (Corynebacterium jeikeium): 32 mg/L (≈ 34.1 µM)
- MIC (Bacillus cereus): 2 mg/L (≈ 2.13 µM)
- MIC (Streptococcus pyogenes): 4 mg/L (≈ 4.26 µM)
- MIC (Streptococcus mitis): 4 mg/L (≈ 4.26 µM)
- MIC (Pseudomonas aeruginosa): > 32 mg/L
- MIC (Escherichia coli): > 32 mg/L
- MIC (Staphylococcus aureus [12]): > 2 mg/L
- MIC (Staphylococcus aureus [13]): 2 mg/L (≈ 2.13 µM)
- MIC (Staphylococcus [14]): > 32 mg/L
- MIC (Staphylococcus [15]): > 32 mg/L
- MIC (Staphylococcus [16]): > 32 mg/L
- MIC (Enterococcus faecalis [17]): 2 mg/L (≈ 2.13 µM)
- MIC (Enterococcus faecalis [18]): 2 mg/L (≈ 2.13 µM)
- MIC (Enterococcus faecalis [19]): 2 mg/L (≈ 2.13 µM)
- MIC (Enterococcus faecalis [20]): 2 mg/L (≈ 2.13 µM)
- MIC (Enterococcus faecium [21]): 2 mg/L (≈ 2.13 µM)
- MIC (Enterococcus faecium [22]): 2 mg/L (≈ 2.13 µM)
- MIC (Enterococcus faecium [23]): 2 mg/L (≈ 2.13 µM)
- MIC (Enterococcus faecium [24]): 2 mg/L (≈ 2.13 µM)
- MIC (Bacillus sp. [25]): 2 mg/L (≈ 2.13 µM)
- MIC (Bacillus sp. [26]): 2 mg/L (≈ 2.13 µM)
- MIC (Bacillus sp. [27]): 2 mg/L (≈ 2.13 µM)
- MIC (Streptococcus pneumoniae [28]): 4 mg/L (≈ 4.26 µM)
- MIC (Streptococcus pneumoniae [29]): 4 mg/L (≈ 4.26 µM)
- MIC (Streptococcus pneumoniae [30]): 4 mg/L (≈ 4.26 µM)
- MIC (Corynebacterium sp. [31]): 16 mg/L (≈ 17 µM)
- MIC (Corynebacterium sp. [32]): 16 mg/L (≈ 17 µM)
- MIC (Corynebacterium sp. [33]): 16 mg/L (≈ 17 µM)
- MIC (Streptococcus [34]): 4 mg/L (≈ 4.26 µM)
- MIC (Streptococcus [35]): 4 mg/L (≈ 4.26 µM)
- MIC (Streptococcus [36]): 4 mg/L (≈ 4.26 µM)
- MIC (Streptococcus [37]): 4 mg/L (≈ 4.26 µM)
- MIC (Streptococcus [38]): 4 mg/L (≈ 4.26 µM)
- MIC (Streptococcus [39]): 4 mg/L (≈ 4.26 µM)
- MIC (Streptococcus [40]): 4 mg/L (≈ 4.26 µM)
